Test results from ChEMBL document CHEMBL3865821, “Amino substituted benzimidazo[1,2-a]quinolines: Antiproliferative potency, 3D QSAR study and DNA binding properties” (Eur J Med Chem, 2016).
Activity calls are given as the source filed them. No cut-off for these calls is given here.

Experiments:
[1] = Antiproliferative activity against human HCT116 cells after 72 hrs by MTT assay; assay type: functional, cell-based; conditions: HCT-116, 72 h
Method in brief: (§1)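 Tumour cells were grown as monolayers in DMEM with 10 % FBS, 2 mM L-glutamine, penicillin and streptomycin at 37 °C under 5 % CO₂. Tenfold dilutions from 10^-8 to 10^-4 M were applied for 72 h, followed by MTT read at 570 nm. IC50 came from linear regression of percentage growth; at least two experiments, quadruplicate points.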

[2] = Antiproliferative activity against human MCF7 cells after 72 hrs by MTT assay; assay type: functional, cell-based; conditions: MCF7, 72 h; method in brief: as §1
[3] = Antiproliferative activity against human H460 cells after 72 hrs by MTT assay; assay type: functional, cell-based; conditions: NCI-H460, 72 h
Method in brief: as §1, with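 “CO₂. They were seeded at 3×10^4 cells/mL (HCT 116, H460) or 5×10^4 cells/mL (MCF-7).” for “CO₂.”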

[4] = Antiproliferative activity against human shGFP-fused HMLE cells after 72 hrs by MTT assay; assay type: cell-based
Method in brief: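 HMLE-shGFP cells were kept in a 1:1 mix of DMEM + 10 % FBS with insulin, hydrocortisone and HuMEC medium at 37 °C, 5 % CO₂. Agents were given as tenfold dilutions from 10^-8 to 10^-4 M for 72 h, then MTT absorbance was read at 570 nm. IC50 was interpolated by linear regression of percentage growth; at least two experiments, each point in quadruplicate.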

[5] = Binding affinity to duplex calf thymus DNA assessed as change in melting temperature at drug/DNA ratio of 0.1 by spectrophotometric analysis
[6] = Binding affinity to duplex calf thymus DNA assessed as change in melting temperature at drug/DNA ratio of 0.05 by spectrophotometric analysis
[7] = Binding affinity to duplex calf thymus DNA assessed as hypsochromic shift at 20 uM by UV/visible spectroscopic analysis
Method in brief: (§2)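 Compound at 20 μM in BPE buffer (pH 7.1) was titrated with calf-thymus DNA at 1–140 μM in a 10 mm quartz cuvette. Spectra were recorded from 240 to 480 nm against a reference cuvette holding DNA at the same concentration.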

[8] = Binding affinity to duplex calf thymus DNA assessed as bathochromic shift at 20 uM by UV/visible spectroscopic analysis; method in brief: as §2
[9] = Binding affinity to 0.5 to 480 uM of duplex […] (unknown origin) at 0.5 to 540 uM by fluorescence spectroscopic analysis
Method in brief: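 Fluorescent compounds at 10 μM in BPE buffer (pH 7.1) were measured with and without rising calf-thymus DNA. Emission was scanned from 400 to 700 nm. K_sv was taken as the slope of the Stern–Volmer plot F₀/F = 1 + K_sv[ct-DNA].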

[10] = Binding affinity to duplex calf thymus DNA assessed as induction of negative circular dichroic signal at 1 to 60 uM by circular dichroism analysis
Method in brief: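 Calf-thymus DNA at 50 μM was incubated in BPE buffer with or without compound at 1, 5, 10, 20, 30, 40, 50 and 60 μM. CD spectra were recorded from 480 to 230 nm in a 10 mm cell at 20 °C. The compound alone at 60 μM was checked for intrinsic CD.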

Escherichia coli = assay: Binding affinity to negatively supercoiled pUC19 DNA assessed as DNA intercalation by measuring generation of positively supercoiled DNA up to 50 uM preincubated for 15 mins followed by human DNA topoisomerase 1 addition measured after 30 mins by agarose gel electrophoresis
Method in brief: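 Supercoiled pUC19 plasmid was treated with human topoisomerase I, alone or with compound, and topoisomers were resolved by agarose gel electrophoresis. Poisoning, seen as nicked plasmid, was assessed on ethidium bromide-containing agarose gels at up to 100 μM compound.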

[11] = Binding affinity to radiolabeled 265bp DNA (unknown origin) at 0.5 to 50 uM by DNase 1 footprinting analysis
[12] = Binding affinity to duplex calf thymus DNA assessed as change in melting temperature at drug/DNA ratio of 0.5 by spectrophotometric analysis
Method in brief: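 Calf-thymus DNA at 20 μM was heated with or without compound at 10 or 20 μM (drug/base-pair ratio 0.5 or 1) in BPE buffer (6 mM Na₂HPO₄, 2 mM NaH₂PO₄, 1 mM EDTA, pH 7.1). A260 was read every minute from 20 to 100 °C, rising 1 °C per min, and ΔTm was derived.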

[13] = Binding affinity to duplex calf thymus DNA assessed as change in melting temperature at drug/DNA ratio of 0.25 by spectrophotometric analysis

Row | SMILES | IC50 ([1]; read-out: IC50) | IC50 ([1]; read-out: pIC50 (converted)) | IC50 ([2]; read-out: IC50) | IC50 ([2]; read-out: pIC50 (converted)) | IC50 ([3]; read-out: IC50) | IC50 ([3]; read-out: pIC50 (converted)) | IC50 [4] | ΔTm [5] | ΔTm [6] | Activity [7] | Activity [8] | Activity [9] | Activity [10] | inhibition (Escherichia coli) | Activity [11] | ΔTm [12] | ΔTm [13]
1 | CC1CN(c2ccc3c(N4CC(C)NC(C)C4)c(C#N)c4nc5ccccc5n4c3c2)CC(C)N1 (stereo unspecified) | 0.4 µM | 0.4 µM | 1 µM | 1 µM | 0.8 µM | 0.8 µM | 0.2 µM |  |  |  |  |  |  |  |  |  | 
2 | CC1CN(c2c(C#N)c3nc4ccccc4n3c3ccccc23)CC(C)N1 (stereo unspecified) | 3 µM | 3 µM | 6 µM | 6 µM | 4 µM | 4 µM | 3 µM |  |  |  |  |  |  |  |  |  | 
3 | CC(C)Nc1ccc2c(NC(C)C)c(C#N)c3nc4ccccc4n3c2c1 | ≥ 10 µM | 10 µM | 7 µM | 7 µM | 21 µM | 21 µM |  |  |  |  |  |  |  |  |  |  | 
4 | C[N+]1(C)CCN(c2ccc3c(N4CC[N+](C)(C)CC4)c(C#N)c4nc5ccccc5n4c3c2)CC1 | > 100 µM | > 100 µM | > 100 µM | 500 µM | > 100 µM | 500 µM |  | 20.7 °C | 2.1 °C | Active | Active | Active | Active | Active | Active |  | 
5 | CCCN(CCC)c1ccc2c(N(CCC)CCC)c(C#N)c3nc4ccccc4n3c2c1 | 14 µM | 14 µM | 21 µM | 21 µM | 29 µM | 29 µM |  |  |  |  |  |  |  |  |  | 0 °C | 
6 | CCCCCN(CCCCC)c1ccc2c(N(CCCCC)CCCCC)c(C#N)c3nc4ccccc4n3c2c1 | > 100 µM | > 100 µM | > 100 µM | > 100 µM | > 100 µM | 500 µM |  |  |  |  |  |  |  |  |  |  | 
7 | CC(C)CNc1ccc2c(NCC(C)C)c(C#N)c3nc4ccccc4n3c2c1 | 2 µM | 2 µM | 2 µM | 2 µM | 3 µM | 3 µM |  |  |  |  |  |  |  |  |  |  | 
8 | CC(C)Nc1c(C#N)c2nc3ccccc3n2c2ccccc12 | 13 µM | 13 µM | 20 µM | 20 µM | 5 µM | 5 µM |  |  |  |  |  |  |  |  |  |  | 
9 | CNc1ccc2c(NC)c(C#N)c3nc4ccccc4n3c2c1 | 7 µM | 7 µM | 2 µM | 2 µM | ≥ 100 µM | 100 µM |  |  |  |  |  |  |  |  |  | 1.2 °C | 
10 | CCCCNc1ccc2c(NCCCC)c(C#N)c3nc4ccccc4n3c2c1 | 7 µM | 7 µM | 5 µM | 5 µM | 4 µM | 4 µM |  |  |  |  |  |  |  |  |  |  | 
11 | COc1cc([C@@H]2c3cc4c(cc3[C@@H](O[C@@H]3O[C@@H]5CO[C@@H](C)O[C@H]5[C@H](O)[C@H]3O)[C@H]3COC(=O)[C@H]23)OCO4)cc(OC)c1O [ETOPOSIDE] | 5 µM |  | 1 µM |  | 0.1 µM |  | 0.4 µM |  |  |  |  |  |  |  |  |  | 
12 | CC(C)CCNc1ccc2c(NCCC(C)C)c(C#N)c3nc4ccccc4n3c2c1 | 6 µM | 6 µM | 2 µM | 2 µM | 5 µM | 5 µM | 6 µM |  |  |  |  |  |  |  |  |  | 
13 | CCN(CC)c1ccc2c(N(CC)CC)c(C#N)c3nc4ccccc4n3c2c1 | 16 µM | 16 µM | 22 µM | 22 µM | 25 µM | 25 µM |  |  |  |  |  |  |  |  |  |  | 
14 | N#Cc1c(N2CCCCC2)c2ccc(N3CCCCC3)cc2n2c1nc1ccccc12 | 11 µM | 11 µM | 10 µM | 10 µM | 15 µM | 15 µM |  |  |  |  |  |  |  |  |  | 0.7 °C | 
15 | CC(C)Nc1ccc2cc(C#N)c3nc4ccccc4n3c2c1 | 0.8 µM | 0.8 µM | 0.7 µM | 0.7 µM | 2 µM | 2 µM | 1 µM |  |  |  |  |  |  |  |  |  | 
16 | N#Cc1c(N2CCNCC2)c2ccc(N3CCNCC3)cc2n2c1nc1ccccc12 | 1.5 µM | 1.5 µM | 1 µM | 1 µM | 4 µM | 4 µM | 2 µM | 5.1 °C |  | Active | Active | Active | Active | Active | Active | 20.1 °C | 15.9 °C
17 | CCCCCCNc1ccc2cc(C#N)c3nc4ccccc4n3c2c1 | 5 µM | 5 µM | 5 µM | 5 µM | 5 µM | 5 µM |  |  |  |  |  |  |  |  |  |  | 
18 | CC(C)CCNc1ccc2cc(C#N)c3nc4ccccc4n3c2c1 | 3 µM | 3 µM | 2 µM | 2 µM | 4 µM | 4 µM | 3 µM |  |  |  |  |  |  |  |  |  | 
19 | CN1CCN(c2c(C#N)c3nc4ccccc4n3c3ccccc23)CC1 | 3 µM | 3 µM | 3 µM | 3 µM | 4 µM | 4 µM |  |  |  |  |  |  |  |  |  |  | 
20 | CCCCCCNc1ccc2c(NCCCCCC)c(C#N)c3nc4ccccc4n3c2c1 | > 100 µM | > 100 µM | > 100 µM | > 100 µM | > 100 µM | 500 µM |  |  |  |  |  |  |  |  |  |  | 
21 | COc1cccc2c1C(=O)c1c(O)c3c(c(O)c1C2=O)C[C@@](O)(C(=O)CO)C[C@@H]3O[C@H]1C[C@H](N)[C@H](O)[C@H](C)O1 [DOXORUBICIN] |  |  |  |  | 0.03 µM |  | 0.01 µM |  |  |  |  |  |  |  |  |  | 
22 | CCCCCCNc1c(C#N)c2nc3ccccc3n2c2ccccc12 | 4 µM | 4 µM | 3 µM | 3 µM | 2 µM | 2 µM |  |  |  |  |  |  |  |  |  |  | 
23 | CN1CCN(c2ccc3cc(C#N)c4nc5ccccc5n4c3c2)CC1 | 0.6 µM | 0.6 µM | 2 µM | 2 µM | 1 µM | 1 µM | 0.5 µM |  |  |  |  |  |  |  |  |  | 
24 | CN1CCN(c2ccc3c(N4CCN(C)CC4)c(C#N)c4nc5ccccc5n4c3c2)CC1 | 2 µM | 2 µM | 3 to 4 µM | 3 µM | 3 to 4 µM | 4 µM |  |  |  |  |  |  |  |  |  |  | 
25 | N#Cc1c(N2CCOCC2)c2ccc(N3CCOCC3)cc2n2c1nc1ccccc12 | 11 µM | 11 µM | 9 µM | 8.99 µM | 18 µM | 18 µM |  |  |  |  |  |  |  |  |  | 0.5 °C | 
26 | CC1CN(c2ccc3cc(C#N)c4nc5ccccc5n4c3c2)CC(C)N1 (stereo unspecified) | 0.3 µM | 0.3 µM | 0.6 µM | 0.6 µM | 0.5 µM | 0.5 µM | 0.2 µM |  |  |  |  |  |  |  |  | 0 °C | 
27 | CC(C)CCNc1c(C#N)c2nc3ccccc3n2c2ccccc12 | 5 µM | 5 µM | 4 µM | 4 µM | 2 µM | 2 µM |  |  |  |  |  |  |  |  |  |  | 
